NF-kB neuron act – activators of NF-kB expression in neurons, primary screen, cell-based, HTS. AID 1239, 2008. 190,000 compounds, 1.6% hits. human neuronal cells, NF-kB reporter expression; hits give high values. fold change at 12.5 µM; in the data active = fold change above about 3.3
FLuc act counter – FLuc activators, initial screening, artefact control for FLuc-dependent activation tests, biochemical, ATPlite luminescence; activation factor at 10 µM; 200,000 tested, under 10 active; ATPlite luciferase biochemical, 10 min; 0 = ATP-free wells, 1 = DMSO control; AID 1027, 2008;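 active = luciferase activation factor, scaled between plate controls, of at least 2 with compound at 10 µM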
Target sequence (P08659 whole entry, looked up): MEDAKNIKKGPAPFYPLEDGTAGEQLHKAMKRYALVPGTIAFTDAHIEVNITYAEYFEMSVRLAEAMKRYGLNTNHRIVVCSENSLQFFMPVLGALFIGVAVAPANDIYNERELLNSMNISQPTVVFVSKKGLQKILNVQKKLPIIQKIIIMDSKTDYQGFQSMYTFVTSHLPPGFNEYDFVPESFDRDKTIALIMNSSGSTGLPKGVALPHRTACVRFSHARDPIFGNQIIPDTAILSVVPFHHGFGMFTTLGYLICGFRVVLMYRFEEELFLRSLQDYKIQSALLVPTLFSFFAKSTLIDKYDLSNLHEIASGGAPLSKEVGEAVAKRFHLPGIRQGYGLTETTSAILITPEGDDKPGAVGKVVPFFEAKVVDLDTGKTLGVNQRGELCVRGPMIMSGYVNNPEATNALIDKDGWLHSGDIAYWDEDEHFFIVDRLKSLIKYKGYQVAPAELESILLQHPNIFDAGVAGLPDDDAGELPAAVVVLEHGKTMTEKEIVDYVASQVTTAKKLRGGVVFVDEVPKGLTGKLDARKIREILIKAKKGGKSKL
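Assay system: Luciferase/luciferin detection reagent, cell-free biochemical luciferase assay / Read-out: luciferase activation / Benchmarks: No-ATP low control, compound-free enzyme-plus-ATP high control / Medium: PBS buffer for ATP / Detection: luminescence measurement of luciferase light output / Schedule: 10 min at ambient temperature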
APP 5'UTR act – activators of APP 5'UTR luciferase reporter, primary screen, SH-SY5Y cells. SH-SY5Y APP 5'UTR luciferase reporter, luminescence; zero percent = DMSO vehicle wells. activation, % at 2 µM. 190,000 compounds, 1% hits. AID 1276, 2008;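 active = activation above a set limit, based on mean plus 3 SD of controls, cut at about 140% in these data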
Pf gamet viab – late stage P. falciparum gametocyte viability inhibitors, primary screen, ATP luminescence, HTS; 150,000 compounds, 0.065% hits; P. falciparum stage V gametocytes, 24 h; inhibition, % at 10.9 µM;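 active = inhibition above the mean plus 3 SD of compounds within the control limits, set per campaign, cut at about 38% in these data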
STAT1 act – STAT1 signaling activators, primary screen, cell-based, HTS, luciferase reporter; NIH 3T3 STAT1-luciferase reporter, IFN-gamma, luminescence; 100% = IFN-gamma alone, no compound; activation (% of control), % at 5.5 µM; 200,000 compounds, 2.6% hits; AID 932, 2007;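 active = activation above the screen-wide mean activation plus 3 SD, cut at about 130% in these data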
FLuc inhib CS – firefly luciferase enzyme inhibitors, primary screen, artefact control for luciferase-based inhibitor screens, biochemical, luminescence, ATPLite; Luciferin 4-monooxygenase (Photinus pyralis), P08659; inhibition, % at 10 µM; 200,000 compounds, 1.5% hits; 10 min;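 active = inhibition above about 50% when tested at 10 µM, limit read from the data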
A number is an active result; i = inactive; nt = not tested or not shown. Only some compounds are listed: those with a hit (about 3.5% of all), similar ones and a draw of the others.

SMILES | NF-kB neuron act | FLuc act counter | APP 5'UTR act | Pf gamet viab | STAT1 act | FLuc inhib CS
COc1cccc(/C=N/NC(=S)Nc2cccc(C(=O)O)c2)c1O | i | i | i | i | i | 62
COc1ccc(N=Nc2nc3ccc(Br)cc3n2C)cc1 | i | i | i | nt | i | 84
CCc1nnc(NC(=O)CSc2nnc(C)n2-c2ccc(C)cc2)s1 | i | i | i | nt | i | i
COC(=O)c1ccc(NC(=O)Cc2ccccc2)cc1 | i | i | i | i | 132 | i
CCOc1cc(C(=O)NC2=NCCS2)cc(OCC)c1OCC | i | i | i | i | i | i
N#Cc1c(/N=C/c2cc(Br)cs2)sc2c1CCC2 | nt | nt | i | nt | i | nt
CC(C)(C)c1ccc(C(=O)NC(=S)Nc2nc3c(s2)CCCC3)cc1 | i | i | i | i | i | i
C1CCC(Nc2nc3nonc3nc2N2CCSCC2)C1 | i | i | i | i | i | i
CCCc1ccc(-c2ccc(/C=C/C(=O)O)cc2)nc1 | i | i | i | i | i | 86
COc1cc(/C=N/Nc2ccc(C(=O)O)cc2)ccc1O | i | i | i | i | i | i
COc1ccc2cc(-c3cc(C(=O)O)c4ccccc4n3)ccc2c1 | 6.3 | i | i | nt | i | 98
CC(=O)N(C)C1(c2nnnn2CCOC(=O)Nc2cccc3ccccc23)CCCC1 | i | i | i | nt | i | i
CC1CCN(c2ccc3c(c2)S(=O)(=O)c2cccc(C(=O)NC4CC4)c2C3=O)CC1 | nt | nt | nt | i | nt | nt
CCn1cc(C(=O)Nc2ccc(Cl)cc2Cl)cn1 | nt | nt | nt | i | nt | nt
CCCn1c(C)cc(C(=O)COC(=O)c2nccnc2N)c1C | i | i | i | i | i | 78
O=C(NNC1=NCCCCC1)Nc1cccc(Cl)c1 | i | i | i | i | 136 | i
Cc1cccc(OCC(=O)Nc2ccc3c(c2)OCCO3)c1 | i | i | i | nt | i | 54
N/C(=N\c1nc2ccccc2o1)NC(=O)c1ccccc1NC(=O)c1ccccc1 | i | i | i | nt | i | i
COc1ccc(CSc2nc3ccccc3c(=O)n2CCCN2CCOCC2)cc1F | i | i | i | i | i | i
CCOc1ccc(/C=C/C(=O)Oc2ccccc2)cc1 | nt | nt | nt | i | nt | nt
CCC(C)N1C(=O)S/C(=C/c2ccc(N3CCOCC3)cc2C)C1=O (configuration not stated) | i | i | i | i | 132 | i
Cc1cc(C(=O)CSc2nnnn2C)c(C)n1-c1cccc(F)c1 | 4.8 | i | i | nt | 131 | i
C/C(=N/NC(=O)c1ccccn1)c1ccco1 | i | i | i | nt | i | 70
CCOc1cnc(-c2ccc(Cl)cc2)o1 | i | i | i | i | 140 | i
O=C1C2C3C=CC(C4CC34)C2C(=O)N1/N=C/c1c[nH]c2ccccc12 (configuration not stated) | i | i | i | i | 133 | 78
SMILES | NF-kB neuron act | FLuc act counter | APP 5'UTR act | Pf gamet viab | STAT1 act | FLuc inhib CS
Cc1ccc(NC(=O)C(C)NC(=O)OCc2ccccc2)cc1C (configuration not stated) | nt | nt | nt | i | nt | nt
COc1cc(OC)c(S(=O)(=O)NC(C)C)cc1S(=O)(=O)NC(C)C | i | i | i | i | i | i
COc1cccc(-c2nc(-c3ccccc3)no2)c1 | 7.3 | i | i | nt | 150 | i
c1ccc2c(c1)CCN(C1=Nc3cccc4cccc1c34)C2 | i | i | i | nt | i | 52
Cc1ccc(C(=O)Cn2nnc3ccccc32)cc1 | 3.34 | i | i | nt | i | i
Cc1ccccc1-c1cc2c(nn1)-c1ccccc1C2=O | i | i | i | nt | i | 77
O=C(NCCN1CCOCC1)c1cc2sccc2n1Cc1ccc(Cl)cc1 | i | i | i | nt | i | i
CC(C)(C)c1ccc(C(=O)Nc2ccc(CC(=O)O)cc2)o1 | i | i | nt | nt | i | 51
O=C(N/N=C/c1ccc(O)c(O)c1O)/C(=C/c1ccc([N+](=O)[O-])cc1)NC(=O)c1ccccc1 | i | i | i | 40 | i | i
C/C(=N\Nc1cccc([N+](=O)[O-])c1)c1ccccc1O | i | i | i | i | 135 | i
CCC(NC(=O)C1CCCC1)c1ccccc1 (configuration not stated) | nt | nt | nt | i | nt | nt
Nn1c(SCc2ccccc2F)nnc1-c1ccccn1 | nt | nt | nt | i | nt | nt
CC(=Nc1ccc(C)cc1C)c1sc2ccccc2c1O | 4.8 | i | 154 | i | 143 | 85
O=C(N/N=C/c1ccc[nH]1)c1ccccc1O | i | i | i | nt | i | 62
CC1=NN(C(C#N)c2ccc(F)cc2)C(c2ccccc2)C1 (configuration not stated) | nt | nt | nt | i | nt | nt
O=C(COc1ccc(Br)cc1Br)NC(=O)NC1CCCC1 | 3.4 | i | i | nt | 142 | i
CCNS(=O)(=O)c1ccc(NC(=O)c2cccnc2)cc1 | i | i | i | nt | i | i
COc1ccc2nc(NNC(=O)c3cc(=O)c4ccccc4o3)sc2c1 | i | i | i | nt | i | 69
c1cncc(-c2csc(NCc3ccco3)n2)c1 | i | i | i | nt | i | i
Clc1ccc2c(Cl)c(-c3nnc(-c4ccccc4)o3)sc2c1 | nt | nt | i | nt | i | nt
Fc1ccc(-c2nnc(NC3=NCCCCC3)o2)cc1 | i | i | i | i | i | 87
CC(C)Oc1ccc(C(=O)/C(=C\c2cccs2)c2nc3ccccc3o2)cc1 | i | i | i | i | i | i
COc1cccc2c(=O)c(C(=O)NCc3cccs3)c[nH]c12 | i | i | i | i | 130 | i
Cc1cc(N/N=C/c2ccccc2O)nc(-c2ccccc2O)n1 | i | i | i | nt | i | 61
C/C(=N\Nc1cc(C)nc(NCc2ccccc2)n1)c1ccc([N+](=O)[O-])cc1 | nt | nt | nt | i | nt | nt
SMILES | NF-kB neuron act | FLuc act counter | APP 5'UTR act | Pf gamet viab | STAT1 act | FLuc inhib CS
CCOC(=O)C1=C(N)n2c(s/c(=C\c3cccs3)c2=O)=C(C(=O)OCC)C1c1cccs1 (configuration not stated) | i | i | i | i | i | i
CCN(CC)CCn1nc2c3c(cccc3c1=O)-c1ccccc1-2 | i | i | i | i | 230 | i
COc1ccc(/C=C/C(=O)c2ccc3c(c2)OCO3)c(OC)c1 | i | i | 152 | i | 129 | 78
Cc1nccc(-c2ccc3c(c2)OCO3)n1 | i | i | i | i | i | i
CC(=O)c1ccccc1OCCn1nnc(-c2ccc(C)cc2)n1 | i | i | i | i | i | i
O=C(Nc1cccc(O)c1)C(=O)Nc1ccccn1 | i | i | 155 | i | i | 84
O=C(NNc1nc2c(F)cccc2s1)c1cc(=O)c2ccccc2o1 | i | i | i | nt | i | 55
CC(=O)Nc1ccc(N/C=C/C(=O)c2ccco2)cc1 | i | i | i | nt | 141 | i
CN(C)c1cccc(C(=O)N/N=C/c2ccsc2)c1 | i | i | i | i | i | 90
Cc1cccc(/C(N)=N/OC(=O)Cc2cccs2)c1 | i | i | i | i | 132 | i
C/C(=N\Nc1cccc([N+](=O)[O-])c1)c1cc(F)ccc1O | nt | nt | nt | i | nt | nt
NC(=O)C1CCN(c2nc(-c3ccccc3)nc3ccccc23)CC1 | i | i | i | i | i | i
c1ccc(Cn2ccc(-c3cnc(-c4ccccc4)s3)n2)cc1 | 6.8 | i | i | i | 142 | i
COC(=O)c1cccc(NC(=O)/C=C/c2ccc3c(c2)OCO3)c1 | i | i | i | i | i | 69

Screening results (PubChem)
